ChEMBL document CHEMBL1148764, “CYP2C9 structure-metabolism relationships: optimizing the metabolic stability of COX-2 inhibitors” (J Med Chem, 2007)

Key:
[1] = biological target: CYP2C9 (Homo sapiens, UniProt P11712); assay: Metabolic stability in presence of human recombinant CYP2C9 at 1 uM after 30 mins; type: ADME
Method in brief: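 Recombinant human CYP2C9 (Bactosomes), 5 pmol per reaction, in […] buffer pH 7.4 with 1 mM NADPH. Compound 1 µM, added in acetonitrile (2.5% final). 10 min preincubation at 37 °C, reaction started with NADPH, sampled at 0 and 30 min, stopped with ice-cold acetonitrile. Parent remaining quantified by LC/MS/MS as % metabolized. Run in duplicate.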

[2] = biological target: Prostaglandin G/H synthase 1 (Homo sapiens) (UniProt P23219); conditions: at 100 µM;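 note: recombinant human COX-1 enzyme, activity read out as PGE2 production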
[3] = biological target: T1, Prostaglandin G/H synthase 2 (Homo sapiens) (UniProt P35354); conditions: at 100 µM;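 note: recombinant enzyme assay, activity read out as PGE2 generation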
T1 sequence (whole entry): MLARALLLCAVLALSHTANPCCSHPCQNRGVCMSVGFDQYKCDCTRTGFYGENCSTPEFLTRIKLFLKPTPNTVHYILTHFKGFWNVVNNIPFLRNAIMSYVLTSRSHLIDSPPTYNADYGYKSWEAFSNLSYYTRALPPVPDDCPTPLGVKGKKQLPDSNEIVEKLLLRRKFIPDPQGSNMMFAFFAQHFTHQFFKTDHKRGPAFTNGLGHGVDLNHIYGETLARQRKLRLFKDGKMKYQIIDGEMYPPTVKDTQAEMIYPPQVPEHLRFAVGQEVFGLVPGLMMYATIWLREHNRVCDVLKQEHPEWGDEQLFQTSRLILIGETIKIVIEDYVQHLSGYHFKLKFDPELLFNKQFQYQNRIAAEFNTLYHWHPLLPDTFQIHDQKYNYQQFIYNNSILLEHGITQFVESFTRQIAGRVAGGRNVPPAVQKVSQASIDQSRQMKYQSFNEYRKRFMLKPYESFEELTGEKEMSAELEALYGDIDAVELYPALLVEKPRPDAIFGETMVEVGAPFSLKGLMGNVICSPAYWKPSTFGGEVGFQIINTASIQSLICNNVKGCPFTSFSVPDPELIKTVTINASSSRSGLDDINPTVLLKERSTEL

Chain of Prostaglandin G/H synthase 1 (Homo sapiens) (P23219 whole entry): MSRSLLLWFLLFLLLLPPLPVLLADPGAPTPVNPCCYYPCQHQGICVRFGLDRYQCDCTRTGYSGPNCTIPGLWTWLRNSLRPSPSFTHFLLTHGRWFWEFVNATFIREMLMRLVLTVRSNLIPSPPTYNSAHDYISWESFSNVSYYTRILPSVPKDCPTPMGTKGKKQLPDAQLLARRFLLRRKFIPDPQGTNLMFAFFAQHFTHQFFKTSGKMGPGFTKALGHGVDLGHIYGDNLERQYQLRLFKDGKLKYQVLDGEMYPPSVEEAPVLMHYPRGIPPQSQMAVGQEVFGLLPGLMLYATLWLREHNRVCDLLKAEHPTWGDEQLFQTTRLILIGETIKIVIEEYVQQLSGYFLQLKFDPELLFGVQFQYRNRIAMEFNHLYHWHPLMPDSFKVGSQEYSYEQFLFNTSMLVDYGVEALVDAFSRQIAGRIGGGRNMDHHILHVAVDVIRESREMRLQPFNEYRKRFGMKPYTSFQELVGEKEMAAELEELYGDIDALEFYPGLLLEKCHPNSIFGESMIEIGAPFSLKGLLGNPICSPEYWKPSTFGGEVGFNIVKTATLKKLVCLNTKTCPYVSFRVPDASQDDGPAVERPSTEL
Chain of CYP2C9 (P11712 whole entry): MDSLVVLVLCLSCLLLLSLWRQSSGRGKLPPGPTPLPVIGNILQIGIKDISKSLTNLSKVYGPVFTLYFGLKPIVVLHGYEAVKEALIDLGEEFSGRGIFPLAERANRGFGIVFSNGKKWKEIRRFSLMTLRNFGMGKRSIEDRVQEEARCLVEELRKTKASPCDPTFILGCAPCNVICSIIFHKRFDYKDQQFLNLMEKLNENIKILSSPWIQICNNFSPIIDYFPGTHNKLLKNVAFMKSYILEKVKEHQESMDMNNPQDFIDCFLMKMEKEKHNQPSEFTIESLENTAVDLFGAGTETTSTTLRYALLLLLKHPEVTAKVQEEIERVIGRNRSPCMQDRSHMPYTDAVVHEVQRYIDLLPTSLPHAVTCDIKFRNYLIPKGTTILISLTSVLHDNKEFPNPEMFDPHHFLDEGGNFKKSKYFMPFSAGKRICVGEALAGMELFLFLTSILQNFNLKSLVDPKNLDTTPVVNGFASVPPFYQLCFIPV

Row | metabolized at 0.5 h, 1 µM [1] [%] | inhibition [2] [%] | inhibition [3] [%] | SMILES
1 | 0 |  |  | NS(=O)(=O)c1ccc(-n2nc(C(F)(F)F)cc2-c2ccc(C(F)(F)F)cc2)cc1
2 | 87 | 95 | 99 | CSc1ccc(-n2nc(C(F)(F)F)cc2-c2ccc(C)cc2)cc1
3 | 94 |  |  | Cc1ccc(-c2cc(C(F)(F)F)nn2-c2ccc(S(N)(=O)=O)cc2)cc1 [CELECOXIB]
4 | 29 | 67 | 26 | Cc1ccc(-c2cc(C(F)(F)F)nn2-c2ccc(C(=O)O)cc2)cc1
5 | 61 | 66 | 43 | Cc1ccc(-c2cc(C(=O)O)nn2-c2ccc(S(N)(=O)=O)cc2)cc1
6 | 2 | 55 | 96 | CCOC(=O)c1ccc(-n2nc(C(F)(F)F)cc2-c2ccc(C(F)(F)F)cc2)cc1
7 | 88 | 55 | 87 | CCOC(=O)c1ccc(-n2nc(C(F)(F)F)cc2-c2ccc(C)cc2)cc1
8 | 10 | 88 | 95 | Cc1ccc(-c2cc(C(F)(F)F)nn2-c2ccc(CC(=O)O)cc2)cc1
9 | 30 |  |  | Cc1ccc(-c2cc(C(F)(F)F)nn2-c2ccc(C)cc2)cc1
10 | 81 | 99 | 92 | Cc1ccc(-c2cc(C(F)(F)F)nn2-c2ccc(S(C)(=O)=O)cc2)cc1
11 | 49 | 100 | 92 | Cc1ccc(-c2cc(-c3ccccc3)nn2-c2ccc(S(N)(=O)=O)cc2)cc1
12 | 29 | 28 | 6 | O=C(O)c1ccc(-n2nc(C(F)(F)F)cc2-c2ccc(C(F)(F)F)cc2)cc1
13 | 48 | 82 | 99 | Cc1ccc(-c2cc(C(F)(F)F)nn2-c2ccc([S+](C)[O-])cc2)cc1 (stereo unspecified)
14 | 4 | 96 | 93 | O=C(O)Cc1ccc(-n2nc(C(F)(F)F)cc2-c2ccc(C(F)(F)F)cc2)cc1
